Assay type in all cases: cell-based
The subject of experiment [1] is Candida glabrata ATCC 90030. The experiment in a line: antifungal screening. The settings on record: Nakaseomyces glabratus, ATCC90030, read-out: IC50 against Candida glabrata. Summed up: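 Tested alongside C. albicans ATCC 90028, C. krusei ATCC 6258, Cryptococcus neoformans ATCC 90113 and Aspergillus fumigatus ATCC 204305, following a previously described procedure. IC50 derived by curve fitting. Amphotericin B was the positive control.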

The test system of experiment [2] is chloroquine-sensitive (D6) Plasmodium falciparum. The experiment in a line: antiplasmodial screening by plasmodial LDH activity, D6 strain. The settings on record: for selectivity index (SI), ratio of VERO IC50 to D6 IC50: VERO mammalian cell line.
For experiment [3], the system named is chloroquine-resistant (W2) Plasmodium falciparum. The experiment in a line: antiplasmodial screening by plasmodial LDH activity, W2 strain. The note with it: for selectivity index (SI), ratio of VERO IC50 to W2 IC50: VERO mammalian cell line.
Experiment [4] deals with Trypanosoma brucei brucei. As to the kind of experiment: antitrypanosomal Alamar Blue assay on Trypanosoma brucei trypomastigotes. In outline: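 Trypomastigote cultures of T. brucei brucei exposed to test compound, with viability read by Alamar Blue. DFMO served as positive control.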
On the technique in general: Resazurin is reduced to fluorescent resorufin, in cell work by metabolically active cells.

As a reminder, the IC50 is the concentration that inhibits the measured activity by half.

≈ marks a conversion by molar mass, not a printed value. Bounds are passed on as bounds.

In the case of `C[C@@H]1[C@H](O)[C@@H](C)/C=C/C=C/C=C/C=C/C=C/C=C/C=C/[C@H](O[C@@H]2O[C@H](C)[C@@H](O)[C@H](N)[C@@H]2O)C[C@@H]2O[C@](O)(C[C@@H](O)C[C@@H](O)[C@H](O)CC[C@@H](O)C[C@@H](O)CC(=O)O[C@H]1C)C[C@H](O)[C@H]2C(=O)O` [AMB, amphotericin B, reference compound], in experiment [1], the IC50 turned out to be 0.34 µg/mL (≈ 0.368 µM).

With `COC(=O)C1(O)CC(O)C(OC(=O)/C=C/c2ccc(O)c(O)c2)C(OC(=O)/C=C/c2ccc(O)c(O)c2)C1` (centres unmarked) [Compound 20, 4,5-dicaffeoyl quinic acid methyl ester], in experiment [2], the “selectivity index (SI), ratio of VERO IC50 to D6 IC50” value was over 1.4. Also, the “IC50 against chloroquine-sensitive (D6) Plasmodium falciparum” value in experiment [2] (plasmodial LDH activity) was determined as 3.29 µg/mL (≈ 6.2 µM). Besides, the “selectivity index (SI), ratio of VERO IC50 to W2 IC50” value in experiment [3] is over 1. The “IC50 against chloroquine-resistant (W2) Plasmodium falciparum” value in experiment [3] (plasmodial LDH activity) was 4.53 µg/mL (≈ 8.54 µM).

Take `C=C[C@]1(C)CC[C@H](C(C)(C)O[C@@H]2O[C@H](CO[C@@H]3OC[C@@H](O)[C@H](O)[C@H]3O)[C@@H](O)[C@H](O)[C@H]2O)O1` (relative stereo) [Compound 9, (3S, 6R) cis-linalool 3,6 oxide, O-β-D-xylopyranosyl-(1″→6′)-β-D-glucopyranoside]: in experiment [4], the “IC50, trypanocidal activity against Trypanosoma brucei brucei” value (“IC50, trypanocidal activity” below) turned out to be 8.18 µg/mL (≈ 17.6 µM) and the “IC90, trypanocidal activity against Trypanosoma brucei brucei” value (shortened to “IC90, trypanocidal activity”) is over 10 µg/mL.

Consider `CCN(CC)CCCC(C)Nc1ccnc2cc(Cl)ccc12` (centres unmarked) [chloroquine, reference compound], for which, in experiment [2], the “selectivity index (SI), ratio of VERO IC50 to D6 IC50” value is listed as over 9. Also, the “selectivity index (SI), ratio of VERO IC50 to W2 IC50” value in experiment [3] was over 2.1.

Take `C[C@@H]1O[C@@H](Oc2cc(O)c3c(=O)c(O)c(-c4ccc(O)c(O)c4)oc3c2)[C@H](O)[C@H](O)[C@H]1O` [Compound 15, quercetin-7-O-α-L-rhamnopyranoside]: in experiment [4], the “IC50, trypanocidal activity” value was 9.02 µg/mL (≈ 20.1 µM) and the “IC90, trypanocidal activity” value is over 10 µg/mL.

Regarding `NCCCC(N)(C(=O)O)C(F)F` (centres unmarked) [DFMO, difluoromethylornithine, reference compound], in experiment [4], the “IC50, trypanocidal activity” value is 2.30 µg/mL (≈ 12.6 µM) and the “IC90, trypanocidal activity” value stood at 5.20 µg/mL (≈ 28.5 µM).

Regarding `O=c1c(O)c(-c2ccc(O)c(O)c2)oc2cc(O)cc(O)c12` [Compound 16, quercetin], the IC50 in experiment [1] is 8.66 µg/mL (≈ 28.7 µM).
